The source made the active and inactive calls. The rule behind the calls is not given here.
What was measured:
[1] = Cell cycle arrest in human PC3 cells assessed as accumulation at S phase at 1.3 uM after 24 hrs by propidium iodide staining based flow cytometry (reference value: 15.3 +/- 3.1%); type: functional; conditions: PC-3
Summary of the method: (§1)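 PC3 cells exposed to compound at various concentrations for 24 h, then harvested, rinsed in ice-cold PBS and fixed in 70% alcohol at −20 °C for 16 h. After a second cold PBS wash, cells were held 20 min at room temperature in 1 mL containing 0.1% Triton X-100, 0.2 mg RNase A and 2 μL PI (1 mg/mL). DNA content was read by flow cytometry.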

[2] = Cell cycle arrest in human PC3 cells assessed as accumulation at G2/M phase at 4 uM after 24 hrs by propidium iodide staining based flow cytometry (reference value: 22.2 +/- 0.4%); type: functional; conditions: PC-3; summary of the method: as §1
[3] = Cell cycle arrest in human PC3 cells assessed as accumulation at S phase at 4 uM after 24 hrs by propidium iodide staining based flow cytometry (reference value: 15.3 +/- 3.1%); type: functional; conditions: PC-3; summary of the method: as §1
[4] = Cell cycle arrest in human PC3 cells assessed as accumulation at G0/G1 phase at 1.3 uM after 24 hrs by propidium iodide staining based flow cytometry (reference value: 62.5 +/- […]%); type: functional; conditions: PC-3
[5] = Cell cycle arrest in human PC3 cells assessed as accumulation at S phase at 0.4 uM after 24 hrs by propidium iodide staining based flow cytometry (reference value: 15.3 to 25.8%); type: functional; conditions: PC-3; summary of the method: as §1
[6] = Cell cycle arrest in human PC3 cells assessed as accumulation at G2/M phase at 0.4 uM after 24 hrs by propidium iodide staining based flow cytometry (reference value: 18.7 to 22.2%); type: functional; conditions: PC-3; summary of the method: as §1
[7] = Cell cycle arrest in human PC3 cells assessed as accumulation at G0/G1 phase at 4 uM after 24 hrs by propidium iodide staining based flow cytometry (reference value: 62.5 +/- […]%); type: functional; conditions: PC-3
[8] = Cytotoxicity against human PC3 cells assessed as growth inhibition after 72 hrs by Alamar blue assay; type: functional, cell-based; conditions: PC-3, 72 h
[9] = Cell cycle arrest in human PC3 cells assessed as accumulation at G0/G1 phase at 0.4 uM after 24 hrs by propidium iodide staining based flow cytometry (reference value: 55.6 to 62.5%); type: functional; conditions: PC-3; summary of the method: as §1
[10] = Cell cycle arrest in human PC3 cells assessed as accumulation at G2/M phase at 1.3 uM after 24 hrs by propidium iodide staining based flow cytometry (reference value: 22.2 +/- 0.4%); type: functional; conditions: PC-3; summary of the method: as §1
PC-3 = experiment: Cytotoxicity against human PC3 cells assessed as growth inhibition at 80 uM after 72 hrs by Alamar blue assay; type: functional, cell-based
[11] = Cell cycle arrest in human PC3 cells assessed as accumulation at G2/M phase at 0.13 uM after 24 hrs by propidium iodide staining based flow cytometry (reference value: 18.7 +/- 0.7%); type: functional; conditions: PC-3; summary of the method: as §1
[12] = Cell cycle arrest in human PC3 cells assessed as accumulation at S phase at 0.13 uM after 24 hrs by propidium iodide staining based flow cytometry (reference value: 25.8 +/- 0.7%); type: functional; conditions: PC-3; summary of the method: as §1
[13] = Cell cycle arrest in human PC3 cells assessed as accumulation at S phase at 0.04 uM after 24 hrs by propidium iodide staining based flow cytometry (reference value: 25.8 +/- 0.7%); type: functional; conditions: PC-3; summary of the method: as §1
[14] = Cell cycle arrest in human PC3 cells assessed as accumulation at G0/G1 phase at 0.13 uM after 24 hrs by propidium iodide staining based flow cytometry (reference value: 55.6 +/- 1.4%); type: functional; conditions: PC-3; summary of the method: as §1
[15] = Cell cycle arrest in human PC3 cells assessed as accumulation at G0/G1 phase at 0.04 uM after 24 hrs by propidium iodide staining based flow cytometry (reference value: 55.6 +/- 1.4%); type: functional; conditions: PC-3; summary of the method: as §1
[16] = Cell cycle arrest in human PC3 cells assessed as accumulation at G2/M phase at 0.04 uM after 24 hrs by propidium iodide staining based flow cytometry (reference value: 18.7 +/- 0.7%); type: functional; conditions: PC-3; summary of the method: as §1

Compound Cc1oc(C(Br)=C(Br)Br)cc(=O)c1O has an Activity [1] of 21.5%, an Activity [2] of 2.9% and an Activity [3] of 23.8%. For the same compound, the Activity [4] was 72.7%, the Activity [5] was 18.2% and the Activity [6] was 18.1%. It also gave an Activity [7] of 73.3%, an IC50 [8] of 10000 nM and an Activity [9] of 63.7%. It also gave an Activity [10] of 5.8%.

For CC(=O)O[C@@H](C(Br)=C(Br)Br)C(Br)Br, the inhibition (PC-3) was “inactive”.

With CC(=O)O[C@H]1C(=O)[C@@]2(C)[C@H]([C@H](OC(=O)c3ccccc3)[C@]3(O)C[C@H](OC(=O)[C@H](O)[C@@H](NC(=O)c4ccccc4)c4ccccc4)C(C)=C1C3(C)C)[C@]1(OC(C)=O)CO[C@@H]1C[C@@H]2O [PACLITAXEL] the IC50 [8] was 2 nM.

In the case of CC[C@@]1(O)C(Br)=C(Br)C(=O)C1=C(Br)Br, the Activity [11] is reported as 11.2%, the Activity [12] is reported as 13.8% and the Activity [13] is reported as 18.1%. The Activity [14] was 75%, the Activity [5] was 11.5% and the Activity [15] was 63.3%. For the same compound, the Activity [6] was 0.1%, the IC50 [8] was 440 nM and the Activity [16] was 13.6%. It also gave an Activity [9] of 88.4%.
